Measured values as given in ChEMBL document CHEMBL1133978, “Potent peptide alpha-ketohydroxamate inhibitors of recombinant human calpain I” (Bioorg Med Chem Lett, 2001).

These molecules were tested on MOLT-4 (assay: Inhibition of cell permeability by measuring the spectrin breakdown product in intact MOLT-4 cells). Conditions: Homo sapiens.
Assay type: functional, cell-based
Procedure, shortened: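 Intact MOLT-4 cells (human leukemia T-cell line) had calpain activated with ionomycin. Cell permeability was read as inhibition of the spectrin breakdown product. Potency is reported as IC50.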
`CS(=O)(=O)N[C@H](COCc1ccccc1)C(=O)N[C@@H](Cc1ccccc1)C(=O)C(=O)NOCc1ccccc1` was tested, and the IC50 was 900 nM. `CC(C)C[C@H](NC(=O)OCc1ccccc1)C(=O)N[C@@H](CC(C)C)C(=O)N[C@@H](Cc1ccccc1)C(=O)C(=O)NOCc1ccccc1` gave an IC50 of 200 nM. Molecule `CC(C)[C@@H](NC(=O)OCc1ccccc1)C(=O)N[C@@H](Cc1ccccc1)C(=O)C(=O)NOCc1ccccc1` has an IC50 of 600 nM. In the case of `CCONC(=O)C(=O)[C@H](Cc1ccccc1)NC(=O)[C@H](CC(C)C)NC(=O)OCc1ccccc1`, the IC50 is reported as 1100 nM. `CONC(=O)C(=O)[C@H](Cc1ccccc1)NC(=O)[C@H](CC(C)C)NC(=O)[C@H](CC(C)C)NC(=O)OCc1ccccc1` showed an IC50 of 200 nM. Molecule `CCCC[C@H](NC(=O)[C@@H](NC(=O)OCc1ccccc1)C(C)C)C(=O)C(=O)NOCc1ccccc1` has an IC50 of 500 nM. For `CC(C)C[C@H](NC(=O)OCc1ccccc1)C(=O)N[C@@H](Cc1ccccc1)C(=O)C(=O)NOCc1ccccc1`, the IC50 was 600 nM. For `CC(C)C[C@H](NC(=O)OCc1ccccc1)C(=O)N[C@@H](Cc1ccccc1)C(=O)C(=O)NOCc1c(F)c(F)c(F)c(F)c1F`, the IC50 was 2900 nM. `CC(C)C[C@H](NC(=O)OCc1ccccc1)C(=O)N[C@@H](Cc1ccccc1)C(=O)C(=O)NOC(C)(C)C` showed an IC50 of 3900 nM. Molecule `CONC(=O)C(=O)[C@H](Cc1ccccc1)NC(=O)[C@H](CC(C)C)NC(=O)OCc1ccccc1` has an IC50 of 900 nM.

Each molecule was assayed on MOLT-4 (assay: Compound was tested for inhibition of cell permeability by measuring the spectrin breakdown product in intact MOLT-4 cells at 1 uM). Conditions: Homo sapiens.
Assay type: functional
Procedure, shortened: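 In intact MOLT-4 human leukemia T cells, calpain was activated by ionomycin. Spectrin breakdown product was measured, and inhibition is given as percent at a single 1 μM test concentration.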
In the case of `CC(C)C[C@H](NC(=O)OCc1ccccc1)C(=O)N[C@@H](Cc1ccccc1)C(=O)C(=O)NOC1CCC(C)CC1` (stereo partly specified), the inhibition at 1 µM is reported as 26%.
